The labels stand for the following.
B1: tRNA (parent)
chain: GUUCCGUUGGCGUAAUGGUAACGCGUCUCCCUCCUAAGGAGAAGACUGCGGGUUCGAGUCCCGUACGGAACG

This sample holds only a part of the variants without activity.

The variants in the data set derive from B1. Briefly: yeast fitness relative to wild type (ratio to wild type); higher = fitter; tRNA-Arg(CCU), competitive growth, 37 C, YPD. The gist of the method:
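Genotype frequency changes were the basis for Darwinian fitness relative to wild type. The frequencies came from 100-nucleotide paired-end sequencing of gene amplicons from the start population and each end population of pooled yeast strains with tRNA-Arg(CCU) gene variants at the native locus. Competition ran in YPD at 37°C for 24 hours in six replicates, genotypes needed ≥ 100 starting reads, and estimates < 0.5 were set to 0.5.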
Consider G10A U47C C62U, for which the yeast fitness worked out at 0.566. Then G10C A45C, with 0.626.

Regarding G10C C11U C29G C55U, the yeast fitness is 0.556. As for G10C A14C G52C, the yeast fitness is no more than 0.5. As for G10C C24G C49U C66U, the yeast fitness is no more than 0.5. Consider G10C G12C C55A, for which the yeast fitness was no more than 0.5. Consider G10C C22A C29G C49G, for which the yeast fitness is no more than 0.5. Consider G10C C29G G39A U64A, for which the yeast fitness was no more than 0.5. Next, G10C C31G A65U: no more than 0.5; G10C G56A: 0.596; G10C G12C G39A C61U: no more than 0.5. Then G10C A15U, with 0.691.

For the variant G10C C22A C24G A70C, the yeast fitness came to 0.531. G10C A20U C22A: the yeast fitness is no more than 0.5. Next, G10C C33U G48C: no more than 0.5; G10C G18C C24U C66U: no more than 0.5. For G10C C22U G52A, the yeast fitness was no more than 0.5.

As for G10C C11U C30G G48A U54A, the yeast fitness stood at 0.693. Then G10C A14U U19A C22U U59G A65C, with no more than 0.5. Regarding G10C A14U G25A C27U U53C C61U A70G, the yeast fitness is no more than 0.5. Then G10A U35A A37G A43U A45C, with no more than 0.5. For the variant G10C C33G C46G C62G, the yeast fitness is no more than 0.5. Next, G10C C22U A42U C60G: no more than 0.5; G10C A36G A57U: no more than 0.5. Next, G10C C29A A40U C62G: no more than 0.5.

Turning to G10A U64C A69U, the yeast fitness is 0.542. With G10C A14U G25A C27U U53C, the yeast fitness was no more than 0.5. With G10C A36C C55U, the yeast fitness is no more than 0.5. Next, G10C G12C C49U G56C: no more than 0.5; G10C C24U C29A A42G A45U C46G U47A G50A U64G: no more than 0.5. G10A U35C A42C A43C: the yeast fitness is no more than 0.5. In the case of G10C C24U C29G, the yeast fitness worked out at 0.638. On to G10C C11G C24G G67A, for which the yeast fitness is no more than 0.5.

Turning to G10C C30G C34G A57G C66U, the yeast fitness was 0.523. With G10C U13A A14G A20G C22A C24G C62G, the yeast fitness was no more than 0.5. As to G10C A15C A21C, the yeast fitness was no more than 0.5. Then G10C A21G C22U C46U G56C, with 0.58; and G10C C66U, with 0.577; and G10C C33U A40C, with no more than 0.5. Next, G10C A14G A36U: no more than 0.5. On to G10C A14U G25A C27U U53C A70G, for which the yeast fitness was determined as 0.536. Then G10C A15U C29G C46U G51C, with no more than 0.5; and G10C G50A C61G, with 0.554.

Take G10C C34A A40G A69U: the yeast fitness is 0.552. Next, G10C C34A G67A: no more than 0.5; G10C G12C C24U C29G G68C: no more than 0.5; G10C A20G C24U G38C A57C G63C: no more than 0.5.

With G10A U54A, the yeast fitness turned out to be 0.698.

For G10A U54C, the yeast fitness came to 0.643. Next, G10C C33U A36G A43G: no more than 0.5; G10C C61U: 0.792. Next, G10C C61G: 0.656; G10C U13A A14G A20G C22A C24G U32G: no more than 0.5; G10C C27G A42C C49A G67A: no more than 0.5. With G10C C31U A57C C62A A70U, the yeast fitness is no more than 0.5. Consider G10C U13A A21U U26C C31U A43U G58A G63C A70C, for which the yeast fitness is no more than 0.5.

G10C A21C U26G C34U A40G G51A: the yeast fitness was 0.598. Then G10C C49U C62U, with no more than 0.5; and G10C G41A C66U, with no more than 0.5. Regarding G10C C24G C49G C55A, the yeast fitness stood at 0.683.

On to G10A U59C G68C, for which the yeast fitness is no more than 0.5. Next, G10A U26A C49U C66U: no more than 0.5; G10C A20G C66U: no more than 0.5. Take G10C G41C: the yeast fitness worked out at 0.634. Then G10C C22A C33A, with 0.538; and G10C C11U C22G C27G C33G A42C, with no more than 0.5.

Consider G10C G12C C46G C55U G67C, for which the yeast fitness is no more than 0.5.

Regarding G10C A14G G39A A65U, the yeast fitness was no more than 0.5. Then G10C A14C A15G U64G, with no more than 0.5; and G10C A14U G56A, with no more than 0.5. For the variant G10C A20C U28C A45G, the yeast fitness is no more than 0.5. Turning to G10C G12A U16A C30U, the yeast fitness was no more than 0.5.

In the case of G10C G12A, the yeast fitness amounted to 0.757.

Consider G10C G12C, for which the yeast fitness was 0.645.

Regarding G10C G12C C33U U35G, the yeast fitness is 0.614. For the variant G10C C27U G38A C46G, the yeast fitness stood at 0.57.

With G10C G12A G25C A37G, the yeast fitness was no more than 0.5. Then G10C A14C C24U A70C, with no more than 0.5; and G10C G51A G63A, with no more than 0.5; and G10A U53G C60A G68U A69C, with no more than 0.5. For G10C C11G C24G G48C, the yeast fitness is no more than 0.5.

Regarding G10C A37U A45G C66U, the yeast fitness is no more than 0.5.

With G10C C29U A69C, the yeast fitness was no more than 0.5.
